Source: ChEMBL document CHEMBL2169809, “Identification of high-affinity P2Y₁₂ antagonists based on a phenylpyrazole glutamic acid piperazine backbone” (J Med Chem, 2012)

Key:
Platelet [1] = test: Inhibition of ADP-stimulated platelet aggregation in human isolated platelets by light transmission aggregometry based Born method; assay type: functional, cell-based
In short: (§1)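 Platelets were pelleted from PRP (430g, 20 min, room temperature) and resuspended in modified Tyrode's buffer (145 mM NaCl, 5 mM KCl, 5.5 mM glucose, 15 mM Hepes, pH 7.4). CaCl2 (0.5 mM final) was added for 2 min at 37 °C, then fibrinogen (1 mg/mL final), then antagonist. Agonist was ADP, collagen or thrombin (0.1 U/mL final). Born aggregometry with stirring; % inhibition from AUC; IC50 from at least triplicate runs.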

Platelet [2] = test: Inhibition of collagen-stimulated platelet aggregation in human isolated platelets by light transmission aggregometry based Born method; assay type: functional, cell-based; in short: as §1
Platelet [3] = test: Inhibition of thrombin-stimulated platelet aggregation in human isolated platelets by light transmission aggregometry based Born method; assay type: functional, cell-based; in short: as §1
P2Y purinoceptor 12 = P2Y purinoceptor 12 (Homo sapiens, UniProt Q9H244); test: Displacement of [33P]2-MeS-ADP from human recombinant P2Y12 receptor expressed in CHO cell membranes by scintillation counting method
Platelet [4] = test: Inhibition of ADP-stimulated platelet aggregation in human platelet rich plasma by 96-well format based turbidimetric method; assay type: functional
In short: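 Citrated (ACD-A) donor blood was spun at 150g for 15 min at room temperature to give PRP. PRP was adjusted with PPP to 3 × 10^8 platelets/mL. Compound, diluted in NaCl, was preincubated with hPRP for 5 min before ADP was added.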

Platelet [5] = test: Inhibition of ADP-stimulated platelet aggregation in human platelet rich plasma by light transmission aggregometry based Born method; assay type: functional, cell-based
Canis familiaris = test: Antiplatelet aggregatory activity in dog assessed as inhibition of ADP-induced platelet aggregation at 10 mg/kg after 24 hrs; assay type: functional; settings: Canis lupus familiaris
In short: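 Ex vivo dog model: compound given orally at 10 mg/kg. Whole-blood platelet aggregation was measured by impedance 24 h after dosing, with ADP as agonist. Inhibition was calculated from mean area under the curve.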

P2Y purinoceptor 1 = P2Y purinoceptor 1 (Homo sapiens, UniProt P47900); test: Displacement of [33P]2-MeS-ADP from human recombinant P2Y1 receptor expressed in CHO cell membranes by scintillation counting method
P2Y purinoceptor 1, sequence (P47900 whole entry): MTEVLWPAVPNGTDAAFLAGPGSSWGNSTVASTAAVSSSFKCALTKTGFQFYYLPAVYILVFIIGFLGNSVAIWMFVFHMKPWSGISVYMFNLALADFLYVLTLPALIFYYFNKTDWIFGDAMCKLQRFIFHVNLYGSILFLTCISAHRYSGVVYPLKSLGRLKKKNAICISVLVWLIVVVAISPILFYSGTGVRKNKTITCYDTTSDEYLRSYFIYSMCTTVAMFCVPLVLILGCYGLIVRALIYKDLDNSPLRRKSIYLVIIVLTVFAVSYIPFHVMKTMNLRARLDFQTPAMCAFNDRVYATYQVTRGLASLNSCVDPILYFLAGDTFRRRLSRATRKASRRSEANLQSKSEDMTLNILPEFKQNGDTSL

P2Y purinoceptor 12, sequence (Q9H244 whole entry): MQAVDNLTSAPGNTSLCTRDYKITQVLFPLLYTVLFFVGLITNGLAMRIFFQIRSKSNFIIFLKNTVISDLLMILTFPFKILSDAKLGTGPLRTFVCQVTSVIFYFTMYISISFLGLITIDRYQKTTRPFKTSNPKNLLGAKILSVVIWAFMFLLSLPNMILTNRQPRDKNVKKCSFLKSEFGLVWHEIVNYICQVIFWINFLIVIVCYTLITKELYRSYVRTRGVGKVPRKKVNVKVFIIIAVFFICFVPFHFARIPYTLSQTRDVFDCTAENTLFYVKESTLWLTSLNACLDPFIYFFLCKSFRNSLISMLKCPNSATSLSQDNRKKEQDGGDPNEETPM

SMILES | IC50 (Platelet [1]) [nM] | IC50 (Platelet [2]) [nM] | IC50 (Platelet [3]) [nM] | Ki (P2Y purinoceptor 12) [nM] | IC50 (Platelet [4]) [nM] | IC50 (Platelet [5]) [nM] | inhibition in vivo at 10 mg/kg (Canis familiaris) [%] | Ki (P2Y purinoceptor 1) [nM]
CCOC(=O)N1CCN(C(=O)CNC(=O)c2cc(OCC(=O)N3CCC[C@H]3C(=O)NC3CCC3)n(-c3ccccc3)n2)CC1 | 99 | > 2000 | > 2000 | 107 | 90 | 100 | – | –
CCCCOC(=O)N1CCN(C(=O)CNC(=O)c2cc(OCC(=O)N3CCC[C@H]3C(=O)NC3CCC3)n(-c3ccccc3)n2)CC1 | 22 | > 2000 | > 2000 | 7.7 | 30 | 46 | 73 | > 20000
CCOC(=O)N1CCN(C(=O)[C@H](CCC(=O)O)NC(=O)c2cc(OCC(=O)N3CCC[C@H]3C(=O)NC3CCC3)n(-c3ccccc3)n2)CC1 | 7 | > 2000 | > 2000 | 7.3 | 25 | 9 | – | > 20000
CCCCOC(=O)NC1CCN(C(=O)[C@H](CCC(=O)O)NC(=O)c2cc(OCC(=O)N3CCC[C@H]3C(=O)NC3CCC3)n(-c3ccccc3)n2)CC1 | – | – | – | 22 | 55 | 120 | – | –
CCOC(=O)N1CCN(C(=O)[C@H](CCC(=O)O)NC(=O)c2cc(OCC(=O)N3CCC[C@H]3C(=O)NC3CCCC3)n(-c3ccccc3)n2)CC1 | – | – | – | 20 | 13 | 38 | – | –
CCOC(=O)N1CCN(C(=O)[C@H](CCC(=O)O)NC(=O)c2cc(OC3(C(=O)OCC)CCC3)n(-c3ccccc3)n2)CC1 | 701 | > 2000 | > 2000 | 139 | 3300 | 2930 | – | > 20000
CCOC(=O)COc1cc(C(=O)N[C@@H](CCC(=O)O)C(=O)N2CCN(C(=O)OCC)CC2)nn1-c1ccccc1 | – | – | – | 372 | 2250 | 2480 | – | –
CCCOC(=O)N1CCN(C(=O)[C@H](CCC(=O)O)NC(=O)c2cc(OCC(=O)N3CCC[C@H]3C(=O)NC3CCC3)n(-c3ccccc3)n2)CC1 | – | – | – | 3.1 | 21 | 30 | – | –
CCOC(=O)N1CCN(C(=O)[C@H](CCC(=O)O)NC(=O)c2cc(OCC(=O)C3CC3)n(-c3ccccc3)n2)CC1 | – | – | – | 249 | 2600 | 2510 | – | –
CCOC(=O)N1CCN(C(=O)[C@H](CCO)NC(=O)c2cc(OCC(=O)N3CCC[C@H]3C(=O)NC3CCC3)n(-c3ccccc3)n2)CC1 | – | – | – | 23 | 210 | 120 | – | –
CCOC(=O)N1CCN(C(=O)[C@H](CCC(=O)O)NC(=O)c2cc(OCC(=O)N3CCC[C@H]3C(=O)N3CCCCC3)n(-c3ccccc3)n2)CC1 | – | – | – | 56 | 70 | 73 | – | –
